# High-throughput results deposited in PubChem BioAssay by several laboratories.
# Hits are enriched below; roughly 2.1% of the tested compounds scored in any of these assays.
# m5-HT2A agonist: activates the mouse 5-HT2A serotonin receptor; P35363; CHO-K1 mHTR2A beta-arrestin complementation, luminescence; percent of 30 µM serotonin response; activation, % at 7.6 µM; actives 0.66% (n = 360,000);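 active = activation above a run cutoff, the mean activation of all tested compounds plus 3 SD, cut at about 14% in these data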;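 also: 0% = plate median of compound wells and 100% = 30 µM serotonin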
# CCR6 antagonist: blocks CCL20-driven beta-arrestin recruitment at human CCR6. P51684. AID 493098. actives 0.49% (n = 340,000). CHO-K1 CCR6 PathHunter beta-arrestin, luminescence, CCL20-stimulated. inhibition, % at 20 µM;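 active = compounds whose inhibition of the agonist-driven luminescence signal at 20 µM reaches about 50%, limit read from the data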;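 also: cells stimulated with CCL20 at 14 nM final; plate controls were DMSO with CCL20 for no effect and DMSO without agonist for full effect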
# CXCR6 block: inhibitors of human CXCR6 receptor. inhibition, % at 20 µM. actives 0.36% (n = 360,000). O00574. AID 602244. CHO-K1 PathHunter CXCR6 beta-arrestin, luminescence; in the data active = inhibition above about 34%, passing the limit was not always enough;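 also: antagonist mode with CXCL16 agonist at 10 nM final; 0% = 10 nM CXCL16 with DMSO and 100% = unstimulated wells without agonist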
# EBI2 block: antagonists of human EBI2 receptor | P32249 | inhibition, % at 5 µM | actives 0.81% (n = 360,000) | AID 651636 | EBI2 beta-arrestin recruitment, luminescence, 7a,25-OHC stimulated; in the data active = inhibition above about 38%;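 also: enzyme fragment complementation signal reports receptor beta-arrestin coupling in cells; 0% = agonist plus DMSO wells and 100% = wells without agonist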
# APJ agonist: agonists of human APJ apelin receptor | P35414 | CHO-K1 APJ PathHunter beta-arrestin, luminescence; 0% DMSO wells, 100% apelin | activation, % at 20 µM | actives 0.11% (n = 330,000) | AID 2520;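 active = activation more than six SD over the plate average, tested at 20 µM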;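 also: 0% = DMSO alone and 100% = apelin-13 at 10 nM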
# Target sequence (P35414 whole entry, looked up): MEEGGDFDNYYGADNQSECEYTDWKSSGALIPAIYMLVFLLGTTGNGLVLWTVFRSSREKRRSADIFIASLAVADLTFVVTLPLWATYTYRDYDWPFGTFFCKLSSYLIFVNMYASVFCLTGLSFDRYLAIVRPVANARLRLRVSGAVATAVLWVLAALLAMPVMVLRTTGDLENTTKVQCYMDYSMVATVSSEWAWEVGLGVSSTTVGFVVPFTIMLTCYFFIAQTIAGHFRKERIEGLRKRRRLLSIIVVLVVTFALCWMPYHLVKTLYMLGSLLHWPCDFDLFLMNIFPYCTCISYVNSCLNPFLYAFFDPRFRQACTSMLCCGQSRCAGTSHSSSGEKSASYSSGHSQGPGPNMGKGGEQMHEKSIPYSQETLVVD
#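 Material: CHO-K1 APJ beta-arrestin complementation cell line; Input: cell density 1000 per well; Incubation: compound stimulation 90 min at 25 °C, detection 60 min; Signal: luminescence from split beta-galactosidase complementation, Galacton Star/Emerald II substrate; Controls: DMSO-only wells as negative, 10 nM Apelin-13 as positive control.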
# APJ antag: APJ receptor antagonism | CHO-K1 APJ beta-arrestin complementation, luminescence | P35414 | inhibition, % at 20 µM | actives 0.32% (n = 330,000);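 active = inhibition above about 40% at 20 µM, limit read from the data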;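 also: cells challenged with 10 nM apelin-13 agonist together with compound; plate controls were apelin-13 plus DMSO wells for no effect and DMSO wells lacking apelin-13 for full effect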
# APJ antag confirm: APJ receptor antagonism confirmation; inhibition, % at 20 µM; shares compounds with APJ antag; actives 66% (n = 950); APJ beta-arrestin recruitment, luminescence, antagonist mode; in the data active = inhibition above about 50%
# The depositor's hits bear a star; . = no result given.
SMILES,m5-HT2A agonist,CCR6 antagonist,CXCR6 block,EBI2 block,APJ agonist,APJ antag,APJ antag confirm
O=S1(=O)[C@H]2C[C@@H]3C=C[C@@]2(CN1Cc1cccc(F)c1)O3,9,7,0,-3,-2,-9,.
CCN(CC)S(=O)(=O)c1cccc(N=Nc2c(O)c3ccccc3oc2=O)c1,-3,59*,29,21,-6,40*,50
CCN1/C(=C/c2ccc3cc(C)ccc3[n+]2CC)Sc2ccc3sccc3c21,8,40,37,3,6,40*,56*
COc1ccc(/C=C/C(=O)Nc2ccc(C(N)=O)cc2)cc1OC,2,-2,-3,4,1,2,.
CC(=O)c1ccc(N=C2C(=O)Nc3ccccc32)cc1,3,0,69*,4,-19,104*,155*
Cc1cc(C)c(N=C2C(=O)Nc3ccccc32)c(C)c1,0,15,16,-9,-4,27,.
Cc1ccc(-c2c(C(=O)N/N=C/c3cccc(Cl)c3)nnn2-c2nonc2N)cc1,-10,18,9,17,-8,53*,62*
O=C1C=C(N2CCOCC2)CO1,-4,7,7,-3,-4,42*,-5
Cc1ccc(-c2nn(-c3ccccc3)cc2C(=O)O)o1,.,.,.,.,-3,-5,.
Cc1cccc2cc3c(N)c(C(=O)N4CCOCC4)sc3nc12,-6,23,7,2,-11,51*,7
CC(C(=O)OCC(=O)c1cccc([N+](=O)[O-])c1)N1C(=O)C2C3CCC(C3)C2C1=O (stereo not given),5,55*,-1,6,-9,58*,53*
COc1ccccc1Nc1ccc2nonc2c1[N+](=O)[O-],-1,5,-6,5,4,-5,.
O=C(O)c1ccc(OCc2cn3ccccc3n2)cc1,9,-3,-1,-8,-5,-19,.
Cc1cc(NC(=O)c2ccc(F)cc2F)n(-c2nc3ccccc3[nH]2)n1,7,-2,-13,0,-5,43*,9
Cc1cc(Cn2nnc3ccccc32)c(O)c(C(C)(C)C)c1,3,-2,0,4,-5,43*,2
O=C(Nc1cc(C(F)(F)F)ccc1N1CCOCC1)c1ccc(Br)o1,-3,3,0,19,1,2,.
O=[N+]([O-])c1cc(CN2CCOCC2)c2cccnc2c1O,.,3,.,.,.,.,.
O=C1CC(=O)N(CCNc2ncc(C(F)(F)F)cc2Cl)C(=O)N1,9,6,6,7,3,1,.
CCOc1ccccc1N1CCN(C(=O)c2cc(C)oc2C)CC1,0,4,1,7,-4,9,.
CC1CCCCN1C(=O)CSc1nc2cc3c(cc2c(=O)n1Cc1ccc2c(c1)OCO2)OCO3 (stereo not given),-1,3,10,19,-1,55*,57*
Cc1ccn2c(Nc3ccc4c(c3)OCO4)c(-c3ccccn3)nc2c1,-7,25,20,17,-2,18,.
CCCCCC1CCC(c2n[nH]c(=S)n2C)CC1 (stereo not given),1,42,32,34,-7,41*,78*
O=C1Nc2ccccc2/C1=N\N=C\C1=C(N2CCOCC2)C(=C\c2ccccc2)/CC1,-2,.,36,7,-9,8,.
Cc1ccc(OCC(=O)N/N=C/c2cn[nH]c2-c2ccc(Cl)c(Cl)c2)cc1,-7,-19,-20,8,13,-17,.
CC(C)(C)C1C/C(=C/c2ccccn2)C(=O)/C(=C/c2ccccn2)C1 (stereo not given),7,65*,32,18,-8,45*,46
SMILES,m5-HT2A agonist,CCR6 antagonist,CXCR6 block,EBI2 block,APJ agonist,APJ antag,APJ antag confirm
Nc1ccc(-c2c3ccc(=O)cc-3oc3cc(O)ccc23)c(C(=O)O)c1,-8,39,26,7,-9,43*,66*
COC(=O)c1sc(N)c(C(=O)OC)c1COC(=O)c1c(C)noc1C,-18,70*,58*,25,-8,46*,96*
C=CCn1c(=O)/c(=C2/Sc3cc(OC)ccc3N2C)s/c1=C1\C(=O)N(CC)C(=S)N1C,.,.,.,.,-9,50*,76*
CN(Cc1ccccc1C#N)S(=O)(=O)c1cccs1,-1,12,-2,3,-2,5,.
COc1cc(Cl)cc(/C=C/c2ccc3cccc(O)c3n2)c1OC,-3,41,40,22,-8,41*,37
COc1ccc(NC(=O)CSc2nnc(-c3ccccn3)n2-c2ccccc2)cc1OC,2,-14,-2,-5,0,41*,-16
Cc1cc(C)c(C(=O)COC(=O)c2cccnc2Cl)c(C)c1,-1,8,6,-4,-4,-4,.
CCCN1CCN(CCCNC(=O)c2ccc3nc(N4CCC(C)CC4)sc3c2)CC1,-5,10,5,-9,0,9,.
CC(=O)Nc1ccc(NC(=O)CCC(=O)OCC(=O)c2ccc(C)c([N+](=O)[O-])c2)cc1,-1,42,10,16,-9,70*,55*
Cc1ccc(CC(=O)O/N=C(\N)c2ccncc2)cc1,-5,-10,-12,0,4,-25,.
COc1ccc(-c2ncncc2-c2ccc(OC)c(OC)c2)c(O)c1,-3,-3,1,2,-1,9,.
CCCCN1C(=O)Cc2c1nc(N)c1c(N)nc(N(CCC)CCC)c(C#N)c21,1,6,4,13,.,.,.
O=C(CNC(=O)c1ccco1)NCC(=O)OCC(=O)c1ccc(Cl)c([N+](=O)[O-])c1,-12,89*,58*,12,-33,82*,147*
COc1ccc(CCNC(=O)CC2COc3ccccc3O2)cc1OC (stereo not given),7,-17,-9,-17,-10,10,.
Cc1sc2ncnc(SCC(=O)NC(C)(C)C)c2c1C,7,6,-1,-9,-3,2,.
CC1(C)CC2(CC(c3ccccc3F)c3cc(Cl)c(O)cc3O2)NC(=S)N1 (stereo not given),1,-1,13,-5,-5,48*,112*
CC(C)(C)OC(=O)C[C@@H]1C/C=C\C[C@H](CC(=O)N(CCO)Cc2ccccc2)C(=O)NC[C@@H](c2ccccc2)OC1=O,-29,56*,56*,23,-9,54*,100*
NC(N)=N/N=C/c1ccccc1,1,-3,2,-3,-4,-1,.
O=C(Nc1ccc(-n2ccc(C(F)(F)F)n2)cc1)Nc1cccc(Cl)c1,-5,.,-10,1,12,-15,.
COc1cc(/C=C/C(=O)CC(=O)/C=C/c2ccc(O)c(OC)c2)ccc1O,-4,66*,37,14,-10,62*,93*
COc1ccc(CNC(=O)CN(Cc2ccco2)C(=O)CNS(=O)(=O)c2ccc(F)cc2)cc1,5,8,12,-4,1,41*,-32
